Yeast lifespan up = yeast lifespan extension | 0.68% of 130,000 active | inhibition of the nicotinamide effect, % at 10 µM | AID 775 | S. cerevisiae growth with nicotinamide, OD615; deaD strain in restrictive glucose medium;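 active = inhibition above a set limit, placed 3 SD over the median of all compounds, cut at about 26% in these data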
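Material: Modified budding yeast, DeaD strain | Medium: Restrictive glucose medium | Probe or stimulus: 1.5 mM nicotinamide | Dosing: Single dose 10 µM compound, 0.25% DMSO | Times: 48 h at 30 °C | Technique: OD615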
BB579 growth dn = reduces growth of yeast BB579 in restrictive medium; S. cerevisiae BB579 growth, OD615, 48 h; inhibition, % at 10 µM; 0.51% of 140,000 active; AID 804;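 active = inhibition above a set limit, 3 SD over the mean compound inhibition, cut at about 44% in these data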
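Material: Saccharomyces cerevisiae DeaD strain BB579, replicative lifespan model yeast; buffer or medium: CSMM-D restrictive synthetic medium containing dextrose (glucose); compound: 10 µM single dose, DMSO 0.25%; timing: 48 h compound exposure at 30 °C after 4 h preincubation; signal: turbidity as optical density at 615 nm; benchmarks: positive control amphotericin B 10 µg/mL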
RAM inhibit = yeast RAM network inhibition; inhibition, % at 50 µM; AID 868; 1.8% of 190,000 active; S. cerevisiae dse1pr::URA3 reporter, 5-FOA growth OD615, 2 d; analog-sensitive cbk1-as2 kinase mutant strain;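 active = inhibition above a set limit, 3 SD over mean compound inhibition, cut at about 8.4% in these data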;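 note: inhibition rescues growth on 5-FOA so higher OD means more RAM inhibition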
Measles CPE = protection of cells from measles virus | Measles virus-infected cells, CPE protection, absorbance | protection (pct of control), % at 4 µM | 1.5% of 140,000 active | AID 841; in the data active = protection mostly above about 24%, no sharp cut-off; inactive = mostly below about 26%
Large screens that a line does not name were inactive. Sampled rows, rich in hits. Any-hit rate of the full collection: about 3.8%.

COC(=O)c1nn(-c2ccccc2)c(Cl)c1/C=N/O	none (no result: Yeast lifespan up, BB579 growth dn, Measles CPE)
Cn1c(SCC(=O)OC2CCCCC2)nnc1-c1ccco1	none (no result: Yeast lifespan up)
COc1ccc(C(C(=O)Nc2ccc(C(C)C)cc2)N(C)C(=O)c2ccc(=O)[nH]c2)cc1 (stereo not drawn)	RAM inhibit 9.0 (no result: Yeast lifespan up, BB579 growth dn, Measles CPE)
CCOc1ccccc1-c1nnc(SCC(=O)Nc2ccccc2)o1	RAM inhibit 10
N#CC1=C(N)OC2=C(C(=O)CC(c3ccccc3)C2)C1c1ccoc1 (stereo not drawn)	Measles CPE 30
CN1CCN(c2nc(-c3ccco3)cc(C(F)(F)F)n2)CC1	none
COc1cc(/C=C2\SC(=S)N(CCC(=O)Nc3ccccc3)C2=O)cc(OC)c1OC	none (no result: Yeast lifespan up, BB579 growth dn, Measles CPE)
CCC1(c2ccc(Cl)cc2)NC(=O)N(Cc2ccc(C(=O)OC)cc2)C1=O (stereo not drawn)	none (no result: Yeast lifespan up, BB579 growth dn, Measles CPE)
CCOC(=O)c1c(C)[nH]c(C(=O)COC(=O)CCSc2ccccc2)c1C	RAM inhibit 9.5
O=C(O)c1c(-c2ccc(Cl)cc2)cn2ccccc12	none (no result: Yeast lifespan up, BB579 growth dn, Measles CPE)
Cc1noc(NS(=O)(=O)c2ccc(N/C=C/C(=O)c3ccncc3)cc2)c1C	none
COc1ccc(-c2nnc(SC(C)C(=O)NNC(=O)c3ccc(C)cc3)o2)cc1 (stereo not drawn)	none
c1cncc(-c2nnc(-c3cccnc3)nn2)c1	BB579 growth dn 53.1
Cc1ccccc1NC1=C(C(=O)c2ccccc2)N(C)S(=O)(=O)c2ccccc21	none
CCOC(=O)C1CCCN(S(=O)(=O)c2cccs2)C1 (stereo not drawn)	Measles CPE 29
COc1ccc(NC(=O)CSc2nnc(COc3ccccc3)n2Cc2ccco2)cc1OC	RAM inhibit 9.9
COc1ccc(C)cc1NC(=O)CSc1nnc(COc2ccc(Cl)cc2)n1Cc1ccco1	RAM inhibit 9.7 (no result: Measles CPE)
COc1cccc(NC(=O)NCc2ccccc2F)c1	none (no result: Yeast lifespan up, BB579 growth dn, Measles CPE)
CCOC(=O)c1c(NC(=O)CSc2nc3ccccc3o2)sc(C(C)=O)c1C	RAM inhibit 9.2
O=C(O)Cc1ccc2c(c1)N(S(=O)(=O)c1cccc(C(F)(F)F)c1)CC(C(=O)O)O2 (stereo not drawn)	Measles CPE 43
Cc1cc(Oc2ccc(C)c(Cl)c2)nc(SCC(=O)c2ccccc2)n1	RAM inhibit 9.1
N#Cc1ccc(C(=O)NCC(c2ccco2)N2CCCCC2)cc1 (stereo not drawn)	Measles CPE 46
COc1ccc(C2(CNC(=O)c3cccs3)CCOCC2)cc1	none (no result: Yeast lifespan up, BB579 growth dn, Measles CPE)
CC1(C)CC(=O)C(C(C2=C(O)CC(C)(C)CC2=O)c2ccc(Br)s2)C(=O)C1 (stereo not drawn)	Yeast lifespan up 30
COc1ccc(CC2S/C(=N/N=C/c3ccc(O)cc3)NC2=O)cc1 (stereo not drawn)	none (no result: Yeast lifespan up, BB579 growth dn, Measles CPE)
O=c1oc2ccccc2c(O)c1C=Nc1cccnc1	none (no result: Yeast lifespan up, BB579 growth dn, Measles CPE)
COc1ccccc1CNS(=O)(=O)N(C)C	none (no result: Yeast lifespan up, BB579 growth dn, Measles CPE)
Cc1ccc(-c2nc3sc(C(N)=O)c(N)c3c3c2CCCC3)cc1	BB579 growth dn 46
Cc1ccc(C)c(N2CCN(c3ncnc4c3cnn4-c3ccccc3)CC2)c1	Measles CPE 51
C=CCNC(=O)c1sccc1Oc1ccc(F)cc1[N+](=O)[O-]	none (no result: Yeast lifespan up, BB579 growth dn, Measles CPE)
O=C(COC(=O)c1ccccc1NS(=O)(=O)c1ccc(Cl)cc1)NCc1ccccc1	RAM inhibit 11
CCOC(=O)c1ccccc1NS(=O)(=O)c1ccc(S(=O)(=O)N2CCCC2)cc1	RAM inhibit 10
Cc1noc(NS(=O)(=O)c2ccc(N/C=C\C(=O)c3ccc4c(c3)OCO4)cc2)c1C	none
COc1ccc(/C=C\C(=O)NCc2ccc3[nH]c(C)cc3c2)cc1OC	RAM inhibit 10
CN1CCN(C(=O)C2=C[C@@H](c3csc4ccccc34)C[C@@H](OCc3ccc(CO)cc3)O2)CC1	none (no result: Yeast lifespan up, BB579 growth dn, Measles CPE)
Clc1nc(CN2CCCCC2)nc2sc3c(c12)CCC3	none (no result: Yeast lifespan up, BB579 growth dn, Measles CPE)
CNC(=S)NCCc1cc2c(OC)ccc(OC)c2[nH]c1=O	none (no result: Yeast lifespan up, BB579 growth dn, Measles CPE)
Cc1ccc(SC(c2ccc(C)cc2)C(Cn2cncn2)C(=O)c2ccccc2)cc1 (stereo not drawn)	RAM inhibit 11
COc1ccc(N(CC(=O)N/N=C/c2ccc3c(c2)OCO3)S(=O)(=O)c2ccccc2)cc1	RAM inhibit 9.2 (no result: Yeast lifespan up, BB579 growth dn, Measles CPE)
CN(C)S(=O)(=O)c1cccc(NC(=O)COC(=O)CCSc2ccc(Cl)cc2)c1	none
O=C1c2ccccc2-c2nc3ccccc3nc21	BB579 growth dn 85
CC(=O)Nc1ccc(NC(=O)CSc2nnc3c4ccccc4n(C)c3n2)cc1	RAM inhibit 8.5 (no result: Yeast lifespan up, BB579 growth dn, Measles CPE)
O=c1oc2ccccc2c(O)c1/C=C1\C=Nc2ccccc21	BB579 growth dn 86
COc1ccc(N2CCN(CCCn3c(=S)[nH]c4ncccc4c3=O)CC2)cc1	Measles CPE 25
COc1ccc(-c2cnnn2-c2ccc(NC(=O)c3ccc(S(=O)(=O)N4CCCCC4)cc3)cc2)cc1	RAM inhibit 9.8
